This is an account of results in ChEMBL document CHEMBL1138355, “Amine-guanidine switch: a promising approach to improve DNA binding and antiproliferative activities” (J Med Chem, 2007).

One assay deals with SK-BR-3. Briefly: Antiproliferative activity against human SKBR3 cells after 72 hrs. The note with it: SK-BR-3, 72 h. Format: functional, cell-based. The essentials:
(§1)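 Cells grown in DMEM with 10% calf serum and 1 mM pyruvate, seeded at 5000 cells/well, left 24 h, then given increasing concentrations from DMSO stock in triplicate (DMSO-only controls) for 72 h. CellTiter 96 aqueous one-solution reagent added for 3 h at 37 °C, A540 read. IC50 taken as the concentration halving cell number versus controls, from triplicate means.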

For assay [1], the system named is BT-474. Briefly: Antiproliferative activity against human BT474 cells after 72 hrs. Format: functional, cell-based. The note with it: BT-474, 72 h.
Another assay has as its system T47D. In words: Antiproliferative activity against human T47D cells after 72 hrs. Format: functional, cell-based. Summed up: as §1
The next assay deals with LNCaP. Briefly: Antiproliferative activity against human LnCAP cells after 72 hrs. Format: functional, cell-based.
The next assay relates to PC-3. In words: Antiproliferative activity against human PC3 cells after 72 hrs. The note with it: PC-3, 72 h. Format: functional, cell-based.
The test system of the next assay is HT-29. In words: Antiproliferative activity against human HT29 cells after 72 hrs. Format: functional, cell-based. The note with it: HT-29, 72 h. The essentials:
as §1

Assay [2] deals with DNA. Briefly: Binding affinity to calf thymus DNA assessed as thermal stability in BPE buffer at 2 uM. Format: nucleic-acid assay. The note with it: Bos taurus.
The subject of assay [3] is DNA. Briefly: Binding affinity to calf […] DNA assessed as thermal stability in cacodylate buffer at 12 uM. Format: nucleic-acid assay.
Assay [4] relates to DNA. Briefly: Binding affinity to calf […] DNA assessed as thermal stability in cacodylate buffer containing 0.1 M NaCl at 12 uM. Format: nucleic-acid assay.
A further assay deals with T1, Caspase-3 (Homo sapiens) (UniProt P42574).
T1 sequence (whole entry): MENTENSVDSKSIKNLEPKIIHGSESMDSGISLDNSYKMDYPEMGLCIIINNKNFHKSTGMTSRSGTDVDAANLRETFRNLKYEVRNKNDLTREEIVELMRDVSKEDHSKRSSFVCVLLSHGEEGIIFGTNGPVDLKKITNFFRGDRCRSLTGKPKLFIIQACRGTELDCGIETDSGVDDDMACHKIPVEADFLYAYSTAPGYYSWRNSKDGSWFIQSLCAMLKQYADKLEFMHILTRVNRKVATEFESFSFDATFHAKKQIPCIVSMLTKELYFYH
In words: Increase in caspase 3 activation in human SKBR3 cells at 20 uM after 24 hrs. Format: cell-based. The note with it: SK-BR-3. Summed up:
(§2)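 SKBR3 cells seeded at 10^4 per well and exposed to compounds at 20 µM for 24 h. Controls run with and without 0.2% DMSO. Caspase-3/7 activity measured in homogeneous lysates with Caspase-Glo 3/7 reagent as luciferase luminescence.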

The next assay deals with T2, Caspase-7 (Homo sapiens) (UniProt P55210).
T2 sequence (whole entry): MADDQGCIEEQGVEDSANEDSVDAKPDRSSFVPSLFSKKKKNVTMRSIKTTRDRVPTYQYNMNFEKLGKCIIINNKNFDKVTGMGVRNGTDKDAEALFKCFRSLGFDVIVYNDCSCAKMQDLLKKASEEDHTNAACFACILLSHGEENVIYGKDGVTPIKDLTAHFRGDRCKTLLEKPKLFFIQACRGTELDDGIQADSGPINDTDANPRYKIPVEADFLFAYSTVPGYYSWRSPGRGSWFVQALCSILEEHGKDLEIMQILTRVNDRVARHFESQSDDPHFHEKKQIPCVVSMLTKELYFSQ
In words: Increase in caspase 7 activation in human SKBR3 cells at 20 uM after 24 hrs. Format: cell-based. The note with it: SK-BR-3. Summed up: as §2

The test system of assay [5] is BT-474. Briefly: Antitumor activity against human BT474 cells xenografted gamma C null NOG/SCID mouse assessed as reduction in tumor volume at 20 mg/kg, ip after 44 days. Format: functional. On the set-up: scale not given: the % may be the effect or the level left. The note with it: route intraperitoneal. The essentials:
(§3)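 5 × 10^6 BT474 cells in Matrigel injected subcutaneously into the mammary gland of NOG/SCID mice. Once xenografts were established (10–15 days), mice got intraperitoneal doses in 0.9% NaCl every 3 days; controls got vehicle on the same schedule. Tumours measured by caliper, volume = 0.52(length × width²), five mice per group, percent volume change at day 44.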
(In general: Xenograft models place foreign cells or tissue in a host animal.)

The subject of assay [6] is BT-474. In words: Antitumor activity against human BT474 cells xenografted in gamma C null NOG/SCID mouse assessed as reduction in tumor volume at 60 mg/kg, ip after 44 days. Format: functional. Also on record: scale not given: the % may be the effect or the level left. The note with it: route intraperitoneal. The essentials: as §3

The structures appear in SMILES notation. Active and inactive are the calls of the source. The calls are words filed in the database; no cut-off is given here. A value given as a limit tells only on which side of the number the result lay.

Broadly, the IC50 is the concentration needed to halve the response being measured. One may read the ΔTm as the change in melting temperature against a reference sample. For the molecule `N=C(N)NCc1cccs1`, the IC50 was more than 40 µM in the assay on SK-BR-3; 95.5 µM in the assay on BT-474 [1]; 85.1 µM with T47D; 64.6 µM with LNCaP; more than 100 µM in the assay with PC-3; more than 100 µM with HT-29. The ΔTm in the assay with DNA [2] was 0.1 °C; in the assay with DNA [3], 0 °C; in the assay with DNA [4] it was 0 °C.

In the assay with SK-BR-3, `NCc1ccc2ccc3cccc4ccc1c2c34` had a half-inhibitory concentration (IC50) of 12 µM. In addition, the ΔTm is 5 °C in the assay on DNA [2], 15 °C in the assay with DNA [3] and 3 °C in the assay with DNA [4].

For the molecule `NCc1c2ccccc2cc2ccccc12`, in the assay with SK-BR-3, the midpoint of inhibition, the IC50, lay at 25.5 µM. The outcome at Caspase-3 (Homo sapiens) and at Caspase-7 (Homo sapiens) was inactive. For the same molecule, the shift in melting temperature (ΔTm) in the assay on DNA [2] turned out to be 3 °C; with DNA [3] it was 9 °C; in the assay on DNA [4] it was 1 °C.

Take `N=C(N)NCc1ccc2ccc3cccc4ccc1c2c34`: the IC50 in the assay with SK-BR-3 came to 11 µM; in the assay on BT-474 [1] it was 33.9 µM; in the assay on T47D, 43.7 µM; in the assay with LNCaP, 93.3 µM; in the assay on PC-3, 43.7 µM; in the assay on HT-29, 39.8 µM. Moreover, the results for the thermal shift (ΔTm) in the assay on DNA [2], in the assay on DNA [3] and with DNA [4] were 8.1 °C, 19 °C and 6 °C, respectively.

Turning to `CN1CCN(c2ccc3[nH]c(-c4ccc5[nH]c(-c6ccc(O)cc6)nc5c4)nc3c2)CC1`, the ΔTm in the assay on DNA [2] was 9 °C; in the assay on DNA [3], 25.1 °C; in the assay with DNA [4], 12 °C.

`CCBr`: the ΔTm in the assay with DNA [2] worked out at 8.1 °C; with DNA [3], 21 °C; in the assay with DNA [4], 5 °C.

Take `NCCCCNCc1ccc2ccc3cccc4ccc1c2c34`: the IC50 in the assay on SK-BR-3 turned out to be 4.2 µM. Moreover, the ΔTm with DNA [2] was found to be 20.2 °C; in the assay on DNA [3] it was 32.1 °C; with DNA [4], 10 °C.

For `N=C(N)NCCCNCCCCNCCCNCc1ccc2ccc3cccc4ccc1c2c34`, the figures for the IC50 in the assay with SK-BR-3, with BT-474 [1] and in the assay with T47D were 25.3 µM, 34.6 µM and 8 µM, respectively. Besides, the result on Caspase-3 (Homo sapiens) and on Caspase-7 (Homo sapiens) was inactive. For the same molecule, the Tm in the assay with DNA [2] is more than 100 °C. The thermal shift (ΔTm) stood at 39.1 °C in the assay with DNA [3] and 16 °C in the assay with DNA [4].

With `N=C(N)NCc1ccccc1`, the IC50 in the assay with SK-BR-3 is more than 40 µM; in the assay on BT-474 [1] it was 47.9 µM; with T47D it was 83.2 µM; in the assay with LNCaP it was 43.7 µM; in the assay on PC-3, more than 100 µM; in the assay on HT-29 it was more than 100 µM. Also, the outcome at Caspase-3 (Homo sapiens) and on Caspase-7 (Homo sapiens) was inactive. The ΔTm with DNA [2] amounted to 0.1 °C; in the assay with DNA [3], 0.1 °C; in the assay on DNA [4], 0 °C.

`N=C(N)NCc1c2ccccc2cc2ccccc12`: the IC50 with SK-BR-3 is 1.9 µM; in the assay with BT-474 [1] it was 19.1 µM; in the assay on T47D, 29.5 µM; in the assay on LNCaP, 3.5 µM; in the assay with PC-3 it was 10 µM; in the assay with HT-29, more than 100 µM. Further, the outcome on Caspase-3 (Homo sapiens) and at Caspase-7 (Homo sapiens) was Active. The ΔTm worked out at 6.1 °C in the assay on DNA [2], 15 °C in the assay with DNA [3] and 4 °C with DNA [4].

On to `N=C(N)NCCCCNCc1ccc2ccc3cccc4ccc1c2c34`, for which the IC50 was determined as 1.9 µM with SK-BR-3; 16.2 µM with BT-474 [1]; 2.2 µM with T47D; 9.3 µM with LNCaP; 7.9 µM in the assay with PC-3; 30.9 µM in the assay on HT-29. Besides, the Activity in the assay on BT-474 [5] is reported as 32%; in the assay with BT-474 [6], 73%. Moreover, the result at Caspase-3 (Homo sapiens) and on Caspase-7 (Homo sapiens) was Active. Moreover, the Tm in the assay on DNA [2] is more than 100 °C. In addition, the ΔTm in the assay on DNA [3] was 34.2 °C; in the assay on DNA [4] it was 12 °C.

Molecule `NCc1ccc2c(c1)Cc1ccccc1-2` came in with a concentration for half-maximal inhibition (IC50) with SK-BR-3 of more than 40 µM. Also, the outcome on Caspase-3 (Homo sapiens) and at Caspase-7 (Homo sapiens) was inactive. For the same molecule, the ΔTm in the assay with DNA [2] came out at 1 °C; with DNA [3], 0.1 °C; in the assay on DNA [4] it was 0 °C.

Take `NCc1cccs1`: the IC50 in the assay with SK-BR-3 was more than 40 µM. The ΔTm stood at 0.1 °C with DNA [2], 0 °C with DNA [3] and 0 °C in the assay on DNA [4].

Take `NCCCCNCc1c2ccccc2cc2ccccc12`: the IC50 in the assay on SK-BR-3 amounted to 3.3 µM. Besides, the ΔTm in the assay with DNA [2] is 13.1 °C; in the assay on DNA [3], 26 °C; in the assay on DNA [4] it was 8 °C.

As for `N=C(N)NCc1ccc2c(c1)Cc1ccccc1-2`, the IC50 in the assay with SK-BR-3 worked out at 15.7 µM; in the assay on BT-474 [1], 19.1 µM; in the assay with T47D, 6.9 µM; with LNCaP, 27.5 µM; in the assay with PC-3, 24 µM; in the assay with HT-29 it was 32.4 µM. Also, the figures for the ΔTm in the assay with DNA [2], with DNA [3] and in the assay with DNA [4] were 0 °C, 1 °C and 0 °C, respectively.

As for `N=C(N)NCCCCNCc1c2ccccc2cc2ccccc12`, the IC50 came out at 2.3 µM with SK-BR-3; 14.5 µM with BT-474 [1]; 30.9 µM in the assay with T47D; 28.2 µM in the assay on LNCaP; 13.8 µM in the assay on PC-3; 79.4 µM in the assay with HT-29. Also, the values for the ΔTm in the assay on DNA [2], in the assay with DNA [3] and in the assay with DNA [4] were 15.1 °C, 28.1 °C and 9 °C, respectively.

In the assay with SK-BR-3, `NCc1ccccc1` [BENZYLAMINE] returned an IC50 of more than 40 µM. Besides, the result on Caspase-3 (Homo sapiens) and at Caspase-7 (Homo sapiens) was inactive. Moreover, the results for the ΔTm in the assay on DNA [2], in the assay on DNA [3] and with DNA [4] were 0 °C, 0.1 °C and 0 °C, respectively.

Regarding `N=C(N)NCCCCCCNCc1ccc2ccc3cccc4ccc1c2c34`, the IC50 turned out to be 4.8 µM in the assay on SK-BR-3, 29.2 µM with BT-474 [1] and 2.2 µM in the assay on T47D. In addition, the Tm in the assay on DNA [2] was more than 100 °C. In addition, the ΔTm amounted to 34.1 °C in the assay with DNA [3] and 12 °C in the assay with DNA [4].
